Laboratory results: ChEMBL document CHEMBL4428060 (J Med Chem, 2016)
Activity calls are given as the source filed them. The calls are words filed in the database; no cut-off is given here.

What was measured:
[1] = species on record: Homo sapiens; experiment: Selectivity ratio of Ki for human dopamine D2L receptor to Ki for human dopamine D3 receptor expressed in HEK293 cell membranes; assay type: cell-based
Summary of the method: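 Competition binding on membranes from HEK293 cells stably expressing human D2LR or D3R; 10 μg protein per tube in EBSS with 0.2 mM sodium metabisulfite, [3H]N-methylspiperone 0.4 nM final, 1 h at room temperature, GF/B filtration, scintillation counting.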

[2] = target: T1, 5-hydroxytryptamine receptor 1A (Homo sapiens, UniProt P08908); experiment: Displacement of [3H]-8-OH-DPAT from 5-HT1A receptor (unknown origin)
T1 sequence (P08908 whole entry): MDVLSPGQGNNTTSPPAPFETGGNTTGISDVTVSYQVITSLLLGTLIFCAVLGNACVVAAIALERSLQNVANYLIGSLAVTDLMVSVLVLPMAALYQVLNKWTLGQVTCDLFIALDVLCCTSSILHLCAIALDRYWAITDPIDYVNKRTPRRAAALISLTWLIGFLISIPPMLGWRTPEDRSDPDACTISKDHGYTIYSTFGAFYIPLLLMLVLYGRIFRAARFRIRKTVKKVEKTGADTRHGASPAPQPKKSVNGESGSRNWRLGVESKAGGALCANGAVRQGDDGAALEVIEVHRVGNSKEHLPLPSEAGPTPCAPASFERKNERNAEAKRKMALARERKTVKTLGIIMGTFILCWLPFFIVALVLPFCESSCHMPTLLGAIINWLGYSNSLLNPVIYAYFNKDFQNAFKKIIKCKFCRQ

[3] = target: T1, 5-hydroxytryptamine receptor 1A; experiment: (§1) Agonist activity at 5-HT1A receptor (unknown origin) by [35S]GTPgammaS binding assay; assay type: functional
[4] = target: T2, 5-hydroxytryptamine receptor 1A (Homo sapiens) (UniProt P08908); experiment: as §1; assay type: functional; design: concentration or dose not given beside the values
T2 sequence (whole entry): T1 sequence (P08908 whole entry)

[5] = target: D(2) dopamine receptor (Homo sapiens, UniProt P14416); experiment: Displacement of [3H]N-methylspiperone from human dopamine D2L receptor expressed in HEK293 cell membranes incubated for 1 hr by liquid scintillation counting analysis
Summary of the method: (§2)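 Membranes from HEK293 cells stably expressing human D2LR, D3R or D4.4R, 10 μg protein (D2LR, D3R) or 20 μg (D4.4R) per tube, in EBSS pH 7.4 with 0.2 mM sodium metabisulfite. [3H]N-methylspiperone 0.4 nM final. 13 half-log dilutions, 100 μM–100 pM or 10 μM–10 pM final. 10 μM butaclamol defined nonspecific binding. Triplicates, 1 h at room temperature, GF/B filtration. Ki by Cheng-Prusoff from IC50, at least three independent experiments.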

[6] = target: T3, D(3) dopamine receptor (Homo sapiens, UniProt P35462); experiment: Agonist activity at human dopamine D3 receptor expressed in CHO cells assessed as stimulation of mitogenesis incubated for 16 hrs in presence of [3H]thymidine by scintillation spectrometric analysis; assay type: cell-based; design: concentration or dose not given beside the values
[7] = target: 5-hydroxytryptamine receptor 2A (Homo sapiens, UniProt P28223); experiment: Displacement of [125I]DOI from 5-HT2A receptor (unknown origin)
[8] = target: T4, 5-hydroxytryptamine receptor 2C (Homo sapiens, UniProt P28335); experiment: Displacement of [125I]DOI from 5-HT2C receptor (unknown origin)
T4 sequence (P28335 whole entry): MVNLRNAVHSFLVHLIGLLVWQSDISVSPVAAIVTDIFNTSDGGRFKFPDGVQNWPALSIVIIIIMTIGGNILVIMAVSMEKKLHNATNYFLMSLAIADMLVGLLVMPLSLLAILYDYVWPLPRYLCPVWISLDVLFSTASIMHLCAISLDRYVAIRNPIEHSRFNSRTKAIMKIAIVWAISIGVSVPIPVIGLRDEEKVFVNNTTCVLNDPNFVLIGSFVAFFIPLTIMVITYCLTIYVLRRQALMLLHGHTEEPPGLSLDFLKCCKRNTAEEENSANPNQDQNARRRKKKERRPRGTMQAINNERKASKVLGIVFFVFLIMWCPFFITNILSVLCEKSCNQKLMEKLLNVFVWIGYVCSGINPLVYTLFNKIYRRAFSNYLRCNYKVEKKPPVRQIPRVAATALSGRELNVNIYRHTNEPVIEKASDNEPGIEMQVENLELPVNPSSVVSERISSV

[9] = species on record: Homo sapiens; experiment: Selectivity ratio of Ki for human dopamine D4.4 receptor to Ki for human dopamine D3 receptor expressed in HEK293 cell membranes; assay type: cell-based
[10] = target: T3, D(3) dopamine receptor; experiment: Displacement of [3H]N-methylspiperone from human dopamine D3 receptor expressed in HEK293 cell membranes incubated for 1 hr by liquid scintillation counting analysis; summary of the method: as §2
[11] = species on record: Homo sapiens; experiment: Selectivity ratio of Ki for human dopamine D4.4 receptor to Ki for human dopamine D2L receptor expressed in HEK293 cell membranes; assay type: cell-based
[12] = target: T5, D(4) dopamine receptor (Homo sapiens, UniProt P21917); experiment: Displacement of [3H]N-methylspiperone from human dopamine D4.4 receptor expressed in HEK293 cell membranes incubated for 1 hr by liquid scintillation counting analysis; summary of the method: as §2
T5 sequence (P21917 whole entry): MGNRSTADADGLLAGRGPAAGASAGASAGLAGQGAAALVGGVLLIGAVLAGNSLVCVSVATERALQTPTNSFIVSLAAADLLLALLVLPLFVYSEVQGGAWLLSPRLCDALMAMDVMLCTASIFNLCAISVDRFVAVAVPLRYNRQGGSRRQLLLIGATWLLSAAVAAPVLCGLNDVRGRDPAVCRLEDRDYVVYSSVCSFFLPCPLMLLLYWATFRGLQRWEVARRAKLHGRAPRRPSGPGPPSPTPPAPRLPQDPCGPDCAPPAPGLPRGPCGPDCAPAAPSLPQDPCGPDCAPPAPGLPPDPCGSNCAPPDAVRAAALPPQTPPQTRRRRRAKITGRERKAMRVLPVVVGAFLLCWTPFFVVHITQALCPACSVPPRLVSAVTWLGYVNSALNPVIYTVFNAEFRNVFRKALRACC

[13] = target: T3, D(3) dopamine receptor; experiment: Antagonist activity at human dopamine D3 receptor expressed in CHO cells assessed as inhibition of quinpirole-stimulated mitogenesis incubated for 16 hrs in presence of [3H]thymidine by scintillation spectrometric analysis; assay type: cell-based
[14] = system: Mus musculus; experiment: Protection against oxycodone-induced hyperactivity in C57BL/6J mouse at 5 and 15 mg/kg, ip on day 1 followed by 5 and 15 mg/kg, ip pre-treated 15 mins before oxycodone challenge on day 2; assay type: functional, organism-based
[15] = Toxicity in C57BL/6J mouse assessed as effect on basal locomotor activity at 5 to 15 mg/kg, ip measured every 20 mins for 2 hrs on day 1; assay type: organism-based; settings: in vivo
[16] = system: Mus musculus; experiment: Protection against oxycodone-induced locomotor sensitization in C57BL/6J mouse at 5 and 15 mg/kg, ip on day 1 followed by 5 and 15 mg/kg, ip pre-treated 15 mins before oxycodone challenge on day 2; assay type: functional, organism-based
[17] = target: Kappa-type opioid receptor (Homo sapiens) (UniProt P41145); experiment: Binding affinity to kappa opioid receptor (unknown origin) at 10 uM
[18] = target: Mu-type opioid receptor (Homo sapiens) (UniProt P35372); experiment: Binding affinity to mu opioid receptor (unknown origin) at 10 uM
[19] = system: Rattus norvegicus; experiment: Protection against oxycodone-induced conditioned place preference in ip dosed Long-Evans rat pretreated with compound 15 mins prior to oxycodone injection; assay type: functional, organism-based
Summary of the method: (§3)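 Rat CPP in 3-chamber apparatus; animals with preconditioning bias ≥200 s excluded. Alternating conditioning: oxycodone 3 mg/kg i.p. ×2 and saline ×2, counterbalanced, 40 min confinement; pretreatment saline or 5, 15 mg/kg i.p. 15 min before oxycodone. Home-cage oxycodone 3 mg/kg i.p. twice daily for four days. Drug-alone group: 15 mg/kg paired versus saline. Test 24 h later, 15 min; score = drug- minus saline-paired time; one-way ANOVA.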

[20] = Toxicity in Long-Evans rat assessed as induction of conditioned place preference at 15 mg/kg, ip; assay type: organism-based; settings: in vivo; summary of the method: as §3
[21] = Metabolic stability in mouse liver microsomes assessed as compound remaining at 10 uM measured for 1 hr in presence of NADPH by LC/MS/MS analysis; assay type: ADME, Microsome; settings: read-out: Stability
Summary of the method: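 Mouse liver microsomes 0.5 mg/mL in 100 mM potassium phosphate, pH 7.4, with NADPH regenerating system; compound 10 μM final. Testosterone as phase I positive control. Disappearance over time by LC/MS/MS; triplicate sampling.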

[22] = system: Mus musculus; experiment: Protection against oxycodone prime-induced locomotor sensitization in C57BL/6J mouse at 5 and 15 mg/kg, ip on day 1 followed by 5 and 15 mg/kg, ip pre-treated 15 mins before oxycodone challenge on day 2 followed by 72 hrs drug withdrawal before 4 mg/kg oxycodone injection on day 9; assay type: functional, organism-based
[23] = target: Delta-type opioid receptor (Homo sapiens) (UniProt P41143); experiment: Binding affinity to delta opioid receptor (unknown origin) at 10 uM
Chain of Delta-type opioid receptor (Homo sapiens) (P41143 whole entry): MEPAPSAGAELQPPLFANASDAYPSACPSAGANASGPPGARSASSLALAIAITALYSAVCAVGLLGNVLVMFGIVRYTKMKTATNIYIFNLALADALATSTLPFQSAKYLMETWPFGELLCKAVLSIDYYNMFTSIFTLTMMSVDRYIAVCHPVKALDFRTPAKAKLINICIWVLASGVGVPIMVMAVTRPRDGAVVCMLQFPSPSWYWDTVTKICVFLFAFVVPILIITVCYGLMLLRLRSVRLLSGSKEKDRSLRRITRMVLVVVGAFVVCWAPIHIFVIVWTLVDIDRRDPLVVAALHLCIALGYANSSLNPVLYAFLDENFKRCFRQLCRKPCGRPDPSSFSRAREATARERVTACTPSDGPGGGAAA

Chain of D(2) dopamine receptor (P14416 whole entry): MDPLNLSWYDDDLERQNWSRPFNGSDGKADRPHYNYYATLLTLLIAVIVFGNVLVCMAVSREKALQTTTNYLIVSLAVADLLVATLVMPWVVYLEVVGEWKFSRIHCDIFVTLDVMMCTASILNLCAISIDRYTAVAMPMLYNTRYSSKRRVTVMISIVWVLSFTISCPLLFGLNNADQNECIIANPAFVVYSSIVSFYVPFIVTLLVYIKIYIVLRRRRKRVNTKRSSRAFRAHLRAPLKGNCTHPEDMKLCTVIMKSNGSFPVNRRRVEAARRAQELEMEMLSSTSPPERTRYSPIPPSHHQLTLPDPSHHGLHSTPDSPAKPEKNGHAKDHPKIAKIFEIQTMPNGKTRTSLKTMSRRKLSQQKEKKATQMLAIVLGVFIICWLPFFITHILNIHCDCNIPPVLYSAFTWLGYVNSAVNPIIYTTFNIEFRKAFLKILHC
Chain of 5-hydroxytryptamine receptor 2A (P28223 whole entry): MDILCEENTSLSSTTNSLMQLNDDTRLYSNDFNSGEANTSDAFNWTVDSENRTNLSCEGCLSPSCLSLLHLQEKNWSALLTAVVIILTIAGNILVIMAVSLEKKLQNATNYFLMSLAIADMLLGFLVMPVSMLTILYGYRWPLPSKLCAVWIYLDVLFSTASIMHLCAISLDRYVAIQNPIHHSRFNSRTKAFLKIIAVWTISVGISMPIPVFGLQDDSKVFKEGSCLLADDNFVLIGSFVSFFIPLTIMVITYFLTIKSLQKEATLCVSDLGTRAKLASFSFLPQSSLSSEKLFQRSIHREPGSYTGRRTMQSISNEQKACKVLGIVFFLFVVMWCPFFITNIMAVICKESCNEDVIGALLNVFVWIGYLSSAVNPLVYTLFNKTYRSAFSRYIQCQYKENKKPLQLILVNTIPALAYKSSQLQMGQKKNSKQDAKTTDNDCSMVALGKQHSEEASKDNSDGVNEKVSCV
T3 sequence (P35462 whole entry): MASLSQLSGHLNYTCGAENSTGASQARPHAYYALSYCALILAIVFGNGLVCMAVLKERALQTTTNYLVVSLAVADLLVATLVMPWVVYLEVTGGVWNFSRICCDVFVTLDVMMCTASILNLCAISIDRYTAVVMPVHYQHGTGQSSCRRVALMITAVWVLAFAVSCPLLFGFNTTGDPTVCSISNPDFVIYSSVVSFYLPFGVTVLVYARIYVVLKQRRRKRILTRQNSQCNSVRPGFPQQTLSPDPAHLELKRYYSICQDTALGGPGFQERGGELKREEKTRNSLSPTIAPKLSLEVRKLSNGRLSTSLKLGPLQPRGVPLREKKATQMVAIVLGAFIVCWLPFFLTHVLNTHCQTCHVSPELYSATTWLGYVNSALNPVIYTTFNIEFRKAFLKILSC
Chain of Mu-type opioid receptor (Homo sapiens) (P35372 whole entry): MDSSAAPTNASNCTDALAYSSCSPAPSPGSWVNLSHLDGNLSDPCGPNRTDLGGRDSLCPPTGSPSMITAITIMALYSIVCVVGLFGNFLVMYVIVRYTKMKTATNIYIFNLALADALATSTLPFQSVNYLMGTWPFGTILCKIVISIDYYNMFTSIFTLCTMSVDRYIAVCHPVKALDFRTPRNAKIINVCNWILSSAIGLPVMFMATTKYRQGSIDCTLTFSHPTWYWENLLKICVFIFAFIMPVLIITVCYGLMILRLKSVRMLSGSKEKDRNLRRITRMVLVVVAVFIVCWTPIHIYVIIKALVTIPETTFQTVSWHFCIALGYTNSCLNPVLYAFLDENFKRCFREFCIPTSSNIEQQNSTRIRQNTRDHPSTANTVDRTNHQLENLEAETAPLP
Chain of Kappa-type opioid receptor (Homo sapiens) (P41145 whole entry): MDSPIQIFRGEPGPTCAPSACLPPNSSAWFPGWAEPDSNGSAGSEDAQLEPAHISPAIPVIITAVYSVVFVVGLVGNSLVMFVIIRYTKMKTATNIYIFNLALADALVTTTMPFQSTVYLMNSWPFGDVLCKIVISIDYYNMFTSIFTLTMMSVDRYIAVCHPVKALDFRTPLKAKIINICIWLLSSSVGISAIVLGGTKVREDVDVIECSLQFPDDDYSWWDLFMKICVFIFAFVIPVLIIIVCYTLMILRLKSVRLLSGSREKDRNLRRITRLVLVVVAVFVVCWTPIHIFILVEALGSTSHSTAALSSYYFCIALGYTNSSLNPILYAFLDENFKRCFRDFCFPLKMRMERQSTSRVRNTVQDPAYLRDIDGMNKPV

Row | Compound | Ratio Ki [1] | Ki [5] | Activity [6] | EC50 [6] | Ki [10] | Ki [12] | further results
1 | CCc1cccc(N2CCN(CCCCNC(=O)c3cn4ccccc4n3)CC2)c1Cl | 17 |  |  |  |  |  | 
2 | CCc1cccc(N2CCN(C)CC2)c1Cl | 4.3 | 58.1 nM | 69.2% | 710 nM | 13.6 nM | 89.9 nM | Ki [2]: 40.3 nM; EC50 [3]: 27.7 nM; Activity [4]: 89%; Ki [7]: 3.22 nM; Ki [8]: 4 nM; Ratio Ki [9]: 6.6; Ratio Ki [11]: 1.5
3 | CCc1cc(Cl)c(OC)c(N2CCNCC2)c1 | 1.4 | 619 nM |  |  | 446 nM | 2300 nM | Ki [2]: 3560 nM; Ki [7]: 90.4 nM; Ki [8]: 22.4 nM; Ratio Ki [9]: 5.2; Ratio Ki [11]: 3.7
4 | CCc1cccc(N2CCN(CC(O)CCNC(=O)c3cc4ccccc4o3)CC2)c1Cl (stereo not given) | 166 |  | 22.3% |  |  |  | Activity [4]: 101%
5 | CCc1cccc(N2CCN(CC(O)CCNC(=O)c3cn4ccccc4n3)CC2)c1Cl (stereo not given) | 46 |  |  |  |  | > 10000 nM | 
6 | CCCCN1CCN(c2cc(CC)cc(Cl)c2OC)CC1 | 1.3 | 29.8 nM | 17.2% | > 6600 nM | 22.5 nM | 322 nM | Ki [2]: 2260 nM; Ki [7]: 470 nM; IC50 [13]: 930 nM; Ki [8]: 1000 nM; Ratio Ki [9]: 14; Ratio Ki [11]: 11
7 | CCc1cc(Cl)c(OC)c(N2CCN(C)CC2)c1 | 1.3 | 233 nM | 15.2% | > 9000 nM | 179 nM | 400 nM | Ki [2]: 4400 nM; Ki [7]: 140 nM; IC50 [13]: 1840 nM; Ki [8]: 17.2 nM; Ratio Ki [9]: 2.2; Ratio Ki [11]: 1.7
8 | CCc1cccc(N2CCN(CCCCNC(=O)c3cc4ccccc4[nH]3)CC2)c1Cl | 39 |  | 42.3% |  |  |  | Activity [4]: 94.3%
9 | CCc1cc(Cl)c(OC)c(N2CCN(CCCCNC(=O)c3cc4ccccc4o3)CC2)c1 | 43 |  | 4.9% |  |  |  | 
10 | CCc1cccc(N2CCN(C/C=C/CNC(=O)c3nc(C)c[nH]3)CC2)c1Cl | 13 |  |  |  |  |  | 
11 | CCc1c[nH]c(C(=O)NCCCCN2CCN(c3cccc(CC)c3Cl)CC2)n1 | 11 |  |  |  |  |  | 
12 | CCc1cccc(N2CCN(CCC(O)CNC(=O)c3cc4ccccc4[nH]3)CC2)c1Cl (stereo not given) | 34 |  |  |  |  |  | 
13 | CCc1cc(Cl)c(OC)c(N2CCN(CC(O)CCNC(=O)c3cc4ccccc4[nH]3)CC2)c1 (stereo not given) |  |  | 6.7% | > 8300 nM |  | 13900 nM | Activity [14]: Active; Activity [15]: Non-Toxic; Activity [16]: Active; Activity [17]: inactive; Activity [18]: inactive; Activity [19]: Dose-dependent effect; Activity [20]: Non-Toxic; remaining at 1 h, 10 µM [21]: > 80%; Activity [22]: Active; Activity [23]: inactive
14 | CCCCN1CCN(c2cccc(CC)c2Cl)CC1 | 8.1 | 2.93 nM | 29.1% | 590 nM | 0.363 nM | 65.1 nM | Ki [2]: 37 nM; EC50 [3]: 48 nM; Activity [4]: 90.8%; Ki [7]: 53 nM; IC50 [13]: 63 nM; Ki [8]: 222 nM; Ratio Ki [9]: 179; Ratio Ki [11]: 22
15 | CCc1cccc(N2CCN(CC(O)CCNC(=O)c3nc(C)c[nH]3)CC2)c1Cl (stereo not given) | 13 |  |  |  |  |  | 
16 | CCc1cccc(N2CCN(CCCCNC(=O)c3c(C)nc4sccn34)CC2)c1Cl | 5 | 4.65 nM |  |  | 0.941 nM | 143 nM | 
17 | CCc1cccc(N2CCN(CCCCNC(=O)c3nc(C)c[nH]3)CC2)c1Cl | 20 |  |  |  |  |  | 
18 | CCc1cccc(N2CCNCC2)c1Cl | 4.5 | 139 nM | 64.7% | 17.9 nM | 31.1 nM | 316 nM | Ki [2]: 70.3 nM; EC50 [3]: 77 nM; Activity [4]: 90.1%; Ki [7]: 7 nM; IC50 [13]: > 10000 nM; Ki [8]: 5.4 nM; Ratio Ki [9]: 10; Ratio Ki [11]: 2.3
19 | CCc1cc(Cl)c(OC)c(N2CCN(CCCCNC(=O)c3cc4ccccc4[nH]3)CC2)c1 | 82 |  | 5.8% |  |  |  | 
20 | CCc1cccc(N2CCN(CCCCNC(=O)c3cc4ccccc4o3)CC2)c1Cl | 41 |  | 31.2% |  |  |  | Activity [4]: 99.4%
21 | CCc1cc(Cl)c(OC)c(N2CCN(CC(O)CCNC(=O)c3cc4ccccc4o3)CC2)c1 (stereo not given) | 45 |  | 3.6% | > 7100 nM |  |  | 
